Experimental findings from ChEMBL document CHEMBL1153353, “Probing of the cis-5-phenyl proline scaffold as a platform for the synthesis of mechanism-based inhibitors of the Staphylococcus aureus sortase SrtA isoform” (Bioorg Med Chem, 2009) are described below.

Calls of active or inactive are those of the source. The rule behind the calls is not given here. Where only a bound is given, the exact number is not on record here.

Test [1] concerns the target T1, Sortase A (Staphylococcus aureus, UniProt Q9S446).
T1 sequence (Q9S446 whole entry): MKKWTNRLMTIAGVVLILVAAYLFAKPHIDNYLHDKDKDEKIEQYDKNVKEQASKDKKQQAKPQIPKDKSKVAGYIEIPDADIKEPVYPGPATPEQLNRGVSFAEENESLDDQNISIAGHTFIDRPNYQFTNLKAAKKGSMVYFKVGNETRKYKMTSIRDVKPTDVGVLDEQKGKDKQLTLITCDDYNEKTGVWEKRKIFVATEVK
In words: Inhibition of 6-His tagged Staphylococcus aureus recombinant sortase delta N24 expressed in Escherichia coli BL21 (DE3). In short, it runs like this: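 N-terminally His6-tagged SrtA lacking residues 1-24, Ni-chelate purified. 1 μM enzyme pre-incubated with inhibitor 30 min at 37°C, then 2 mM Abz-LPETG-Dap(DNP)-NH2 plus 2 mM NH2-Gly5-OH added. Buffer: 300 mM Tris pH 7.5, 150 mM NaCl, 5 mM CaCl2, 0.1% CHAPS, 2% DMSO. Ran 30 min at 37°C, HCl-quenched. Reverse-phase HPLC at 355 nm gave substrate-to-product conversion, relative to uninhibited controls.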

Test [2] concerns the target T2, Sortase A (Staphylococcus aureus) (UniProt Q9S446).
T2 sequence (whole entry): T1 sequence (Q9S446 whole entry)
The test can be described thus: Inhibition of 6-His tagged Staphylococcus aureus recombinant sortase delta N24 expressed in Escherichia coli BL21 (DE3) at 5 mM. Summed up:
(§1)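 His6-SrtAΔN24 (1 μM) was pre-incubated with inhibitor for 30 min at 37°C in 300 mM Tris pH 7.5, 150 mM NaCl, 5 mM CaCl2, 0.1% CHAPS and 2% DMSO. The reaction was started with 2 mM Abz-LPETG-Dap(DNP)-NH2 plus 2 mM NH2-Gly5-OH, run 30 min at 37°C, and quenched with 1.2 M HCl. Substrate and product were separated by reverse-phase HPLC and read at 355 nm. Percent substrate conversion came from peak areas.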

Test [3] concerns the target T2, Sortase A (Staphylococcus aureus). In words: Inhibition of 6-His tagged Staphylococcus aureus recombinant sortase delta N24 expressed in Escherichia coli BL21 (DE3) at 1 mM. Summed up: as §1

As for `CN(C)C(=N)N.O=C(NCCSSCCNC(=O)/C(Cc1ccc(S(=O)(=O)O)c(Br)c1)=N/O)/C(Cc1ccc(O)c(Br)c1)=N/O`, the IC50 (commonly the concentration that gives 50% inhibition) in test [1] is 48.3 µM. As for `C=CS(=O)(=O)[C@H]1C[C@@H](C(=O)OC)N[C@H]1c1ccccc1` (racemic), the result in test [2] was Active. Further, in test [1], the 50% inhibitory concentration (IC50) turned out to be 850 µM. Regarding `C=CS(=O)(=O)[C@H]1C[C@]2(C(=O)OC)CCC(=O)N2[C@H]1c1ccc(OC)c(OC)c1` (racemic), the IC50 in test [1] was 2680 µM. On to `C=CS(=O)(=O)[C@H]1C[C@]2(C(=O)OC)CCC(=O)N2[C@H]1c1cccnc1` (racemic), for which the half-maximal inhibitory concentration (IC50) in test [1] amounted to 2470 µM. Consider `C=CS(=O)(=O)[C@H]1C[C@@H](C(=O)OC)N[C@H]1c1cccc(F)c1` (racemic), for which the outcome in test [2] was Active. The IC50 in test [1] is 1040 µM. Consider `C=CS(=O)(=O)[C@H]1C[C@@](CCC(=O)OC)(C(=O)OC)N[C@H]1c1cccnc1` (racemic), for which the half-maximal inhibitory concentration (IC50) in test [1] was determined as 1860 µM.

On to `C=CS(=O)(=O)[C@H]1C[C@]2(C(=O)OC)CCC(=O)N2[C@H]1c1ccccc1` (racemic), for which, in test [1], the half-maximal inhibitory concentration (IC50) is 2200 µM. Consider `C=CS(=O)(=O)[C@H]1C[C@@H](C(=O)OC)N[C@H]1c1ccccc1F` (racemic), for which the outcome in test [2] was Active. In test [1], the IC50 came out at 1320 µM. As to `C=CS(=O)(=O)[C@H]1C[C@@](CCC(=O)OC)(C(=O)OC)N[C@H]1c1ccc(OC)c(OC)c1` (racemic), the IC50 in test [1] was over 5000 µM. Regarding `COC(=O)[C@@H]1C[C@@H](C#N)[C@H](c2cccc(Cl)c2)N1` (racemic), in test [2], the outcome was inactive.

Turning to `COC(=O)[C@@H]1C[C@@H](C#N)[C@H](c2cccc(F)c2)N1` (racemic), in test [2], the result was inactive. The same measure, in the same setting: the result for `COC(=O)[C@@H]1C[C@@H](C#N)[C@H](c2cccc(F)c2F)N1` (racemic) reads “inactive”. Regarding `COC(=O)[C@@H]1C[C@@H](C#N)[C@H](c2ccccc2)N1` (racemic), the inhibition (as a rule, the drop in the measured response relative to a control, in per cent) in test [2] was found to be 20%.

For `COC(=O)[C@@H]1C[C@@H](C#N)[C@H](c2ccccc2F)N1` (racemic), the inhibition in test [2] amounted to 20%.

On to `COC(=O)[C@@H]1C[C@H](C#N)[C@H](c2cccc(Cl)c2)N1` (racemic), for which the inhibition in test [2] was 20%.

As to `COC(=O)[C@@H]1C[C@H](C#N)[C@H](c2cccc(F)c2)N1` (racemic), in test [2], the result was inactive.

Consider `COC(=O)[C@@H]1C[C@H](C#N)[C@H](c2cccc(F)c2F)N1` (racemic), for which the outcome in test [2] was inactive.

For `COC(=O)[C@@H]1C[C@H](C#N)[C@H](c2cccc(F)c2F)N1C` (racemic), the outcome in test [2] was inactive. The same measure, in the same setting: the result for `COC(=O)[C@@H]1C[C@H](C#N)[C@H](c2ccccc2)N1` (racemic) reads “inactive”. On the same count and under the same terms, the result for `COC(=O)[C@@H]1C[C@H](C#N)[C@H](c2ccccc2)N1C` (racemic) reads “inactive”.

Regarding `COC(=O)[C@@H]1C[C@H](C#N)[C@H](c2ccccc2F)N1` (racemic), the inhibition in test [2] worked out at 20%. `COC(=O)[C@@H]1C[C@H](C#N)[C@H](c2ccccc2F)N1C` (racemic): in test [2], the inhibition turned out to be 20%. For the compound `COC(=O)[C@]1(C)C[C@@H](C#N)[C@H](c2ccc(Cl)cc2)N1` (racemic), in test [2], the result was inactive. For the compound `COC(=O)[C@]1(C)C[C@@H](C#N)[C@H](c2ccccc2C)N1` (racemic), in test [2], the outcome was inactive. Take `COC(=O)[C@]1(C)C[C@@H](C#N)[C@H](c2ccccc2Cl)N1` (racemic): the result in test [2] was inactive. Same read-out and setting: the result for `COC(=O)[C@]1(C)C[C@H](C#N)[C@H](c2ccc(Cl)cc2)N1` (racemic) reads “inactive”; that for `COC(=O)[C@]1(C)C[C@H](C#N)[C@H](c2ccccc2C)N1` (racemic), “inactive”; that for `COC(=O)[C@]1(C)C[C@H](C#N)[C@H](c2ccccc2C)N1C` (racemic), “inactive”. Still for that read-out and setting: the entry for `COC(=O)[C@]1(C)C[C@H](C#N)[C@H](c2ccccc2Cl)N1` (racemic) is “inactive”.

For the compound `COC(=O)[C@]1(C)C[C@H](C#N)[C@H](c2ccccc2Cl)N1C` (racemic), the inhibition in test [2] was 20%. Consider `Cc1cn(C[C@@H]2C[C@H](C#N)[C@H](c3ccccc3)N2C)c(=O)[nH]c1=O` (racemic), for which, in test [2], the outcome was inactive. Besides, the inhibition in test [3] amounted to 6%. With `C=CS(=O)(=O)c1ccccc1` [(ETHENYLSULFONYL)BENZENE], the IC50 in test [1] was determined as 736 µM.

For `COc1cc(/C=C/C(=O)CC(=O)/C=C/c2ccc(O)c(OC)c2)ccc1O` [CURCUMIN], the half-inhibitory concentration (IC50) in test [1] was 37.5 µM. Same read-out and setting: the figure for `O=c1c(O)c(-c2ccc(O)cc2O)oc2cc(O)cc(O)c12` [MORIN] is 37.4 µM.
